Legend:
Type in all cases: functional
Oryctolagus cuniculus = species on record: Oryctolagus cuniculus; test: Percent stimulation of adenylate cyclase determined in rabbit heart membranes at 5 uM of compound as compared to 5 uM of forskolin; details: Membrane
Cavia porcellus = species on record: Cavia porcellus; test: Percent conversion of total labeled nucleotides to cyclic AMP, determined in guinea pig cerebral cortical vesicular entities at 200 uM concentration
Procedure, shortened: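 Gray-matter cortex slices from male NIH guinea pigs (300 g) homogenized in O2/CO2-gassed KRB, pH 7.4. The 1000g pellet was labeled with [3H]adenine for 30 min at 37 °C, washed, post-incubated 15 min at 37 °C, and aliquoted. Aliquots were equilibrated 10 min at 37 °C, then given compound at 200 μM for 10 min at 30 °C and stopped with TCA. Read-out is labeled cAMP as percent of total labeled adenine nucleotides, reported as mean ± SEM.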

Rattus norvegicus = species on record: Rattus norvegicus; test: Concentration required to activate rat cerebral cortical adenylate cyclase activity elicited by 200 uM forskolin
Procedure, shortened: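 Fresh crude cortical membranes from male Sprague-Dawley rats (150-175 g). Incubated in 50 mM Tris-HCl pH 7.5 with 1.0 mM IBMX, 5 mM MgCl2, 0.1 mM ATP plus [α-32P]ATP, 0.2 mM EGTA, and a creatine phosphate/creatine kinase regenerating system. About 100 μg protein per assay, 30 °C for 10 min, stopped with TCA, [32P]cAMP isolated. Run in triplicate. EC50 taken from ≥2 curves over 0.01–200 μM. Where full activation was not reached, EC50 is the concentration giving 50% of the maximal activity with 200 μM forskolin.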

## CC(=O)OC1C(O)[C@H]2C(C)(C)CC[C@H](O)C2(C)[C@@]2(O)C(=O)C[C@](C)(C3CO3)O[C@H]12 (some centres undefined)
Oryctolagus cuniculus
  Stimulation: 5%
Cavia porcellus
  Conversion: 0.22%

## C=C[C@@]1(C)CC(=O)[C@@]2(O)[C@H](O1)C(OC(=O)N(CC)CC)C(O)[C@H]1C(C)(C)CC[C@H](O)C12C (some centres undefined)
Oryctolagus cuniculus
  Stimulation: 59%
Cavia porcellus
  Conversion: 0.84%
Rattus norvegicus
  EC50: 200 µM

## C=C[C@@]1(C)CC(=O)[C@@]2(O)[C@H](O1)C(OC(C)=O)C(O)[C@H]1C(C)(C)CC[C@H](O)C12C (some centres undefined)
Oryctolagus cuniculus
  Stimulation: 100%
Cavia porcellus
  Conversion: 4.4%
Rattus norvegicus
  EC50: 8 µM

## C=C[C@@]1(C)CC(=O)[C@@]2(O)[C@H](O1)C(OS(=O)(=O)c1ccc(C)cc1)C(O)[C@H]1C(C)(C)CC[C@H](O)C12C (some centres undefined)
Oryctolagus cuniculus
  Stimulation: 5%
Cavia porcellus
  Conversion: 0.16%
Rattus norvegicus
  EC50: > 25 µM

## C=C[C@@]1(C)CC(=O)[C@@]23OS(=O)O[C@H]4CCC(C)(C)[C@H](C(O)C(OC(C)=O)[C@H]2O1)C43C (some centres undefined)
Oryctolagus cuniculus
  Stimulation: 28%
Cavia porcellus
  Conversion: 1.2%
Rattus norvegicus
  EC50: > 200 µM

## C=C[C@@]1(C)CC(=O)[C@@]2(O)[C@H](O1)C(OC(C)=O)C(O)[C@H]1C(C)(C)CCC(=O)C12C (some centres undefined)
Oryctolagus cuniculus
  Stimulation: 47%
Cavia porcellus
  Conversion: 0.76%
Rattus norvegicus
  EC50: 200 µM

## C=C[C@@]1(C)CC(=O)[C@@]2(O)[C@H](O1)C(OC(=O)OCC)C(O)[C@H]1C(C)(C)CC[C@H](O)C12C (some centres undefined)
Oryctolagus cuniculus
  Stimulation: 60%
Cavia porcellus
  Conversion: 4.01%
Rattus norvegicus
  EC50: 8 µM

## C=C[C@@]1(C)CC(=O)[C@@]2(O)[C@H](O1)C(O)C(O)[C@H]1C(C)(C)CC[C@H](O)C12C (some centres undefined)
Oryctolagus cuniculus
  Stimulation: 51%
Cavia porcellus
  Conversion: 1.37%
Rattus norvegicus
  EC50: 20 µM

## C=C[C@@]1(C)CC(=O)[C@@]2(O)[C@H](O1)C(OC(=O)CC)C(O)[C@H]1C(C)(C)CC[C@H](O)C12C (some centres undefined)
Oryctolagus cuniculus
  Stimulation: 67%
Cavia porcellus
  Conversion: 1.07%
Rattus norvegicus
  EC50: 15 µM

## C=C[C@@]1(C)CC(=O)[C@H]2[C@H](O1)C(OC(C)=O)C(O)[C@H]1C(C)(C)CC[C@H](O)C21C (some centres undefined)
Oryctolagus cuniculus
  Stimulation: 46%
Cavia porcellus
  Conversion: 0.84%
Rattus norvegicus
  EC50: 100 µM

## C=C[C@@]1(C)C[C@@H](O)[C@H]2[C@H](O1)C(O)C(O)[C@H]1C(C)(C)CC[C@H](O)C21C (some centres undefined)
Oryctolagus cuniculus
  Stimulation: 1.6%
Cavia porcellus
  Conversion: 0.41%

## C=C[C@@]1(C)CC(=O)[C@H]2[C@H](O1)C(OC(C)=O)C(O)[C@H]1C(C)(C)CCCC21C (some centres undefined)
Oryctolagus cuniculus
  Stimulation: 1%
Cavia porcellus
  Conversion: 0.18%

## CC[C@@]1(C)CC(=O)[C@@]2(O)[C@H](O1)C(OC(C)=O)C(O)[C@H]1C(C)(C)CC[C@H](O)C12C (some centres undefined)
Oryctolagus cuniculus
  Stimulation: 49%
Cavia porcellus
  Conversion: 0.97%
Rattus norvegicus
  EC50: 100 µM

## C=C[C@@]1(C)C[C@H](O)[C@@]2(O)[C@H](O1)C(OC(C)=O)C(O)[C@H]1C(C)(C)CC[C@H](O)C12C (some centres undefined)
Oryctolagus cuniculus
  Stimulation: 49%
Cavia porcellus
  Conversion: 0.97%
Rattus norvegicus
  EC50: 50 µM

## C=C[C@@]1(C)CC(=O)[C@@]2(O)[C@H](O1)C(OC(C)=O)C(OC(C)=O)[C@H]1C(C)(C)CC[C@H](OC(C)=O)C12C (some centres undefined)
Oryctolagus cuniculus
  Stimulation: 20%
Cavia porcellus
  Conversion: 0.47%
Rattus norvegicus
  EC50: > 200 µM

## C=C[C@@]1(C)CC(=O)[C@@]2(O)[C@H](O1)C(OC(C)=O)C(=O)[C@H]1C(C)(C)CCC(=O)C12C (some centres undefined)
Oryctolagus cuniculus
  Stimulation: 0%
Cavia porcellus
  Conversion: 0.17%

## C=C[C@@]1(C)CC(=O)[C@@]2(O)[C@H](O1)C(OC(=O)c1cc(OC)c(OC)c(OC)c1)C(O)[C@H]1C(C)(C)CC[C@H](O)C12C (some centres undefined)
Oryctolagus cuniculus
  Stimulation: 31%
Cavia porcellus
  Conversion: 0.26%
Rattus norvegicus
  EC50: > 25 µM

## CC(=O)OC1C(O)[C@H]2C(C)(C)CC[C@H](O)C2(C)[C@@]23OC(CO)[C@@](C)(CC2=O)O[C@H]13 (some centres undefined)
Oryctolagus cuniculus
  Stimulation: 0%
Cavia porcellus
  Conversion: 0.18%

## C=C[C@@]1(C)CC(=O)[C@@]23OC(=O)O[C@H]4CCC(C)(C)[C@H](C5OC(=O)OC5[C@H]2O1)C43C (some centres undefined)
Oryctolagus cuniculus
  Stimulation: 1%
Cavia porcellus
  Conversion: 0.25%

## C=C[C@@]1(C)CC(=O)[C@@]2(O)[C@H](O1)C(OC=O)C(O)[C@H]1C(C)(C)CC[C@H](O)C12C (some centres undefined)
Oryctolagus cuniculus
  Stimulation: 52%
Cavia porcellus
  Conversion: 0.47%
Rattus norvegicus
  EC50: 150 µM
